Laboratory results taken from ChEMBL document CHEMBL3244220, “Diuretic activity of Mannich base derivatives of ethacrynic acid and certain ethacrynic acid analogues” (J Med Chem, 1978).
The source made the active and inactive calls. No cut-off for these calls is given here.

How the values were obtained:
[1] = Solubility of the compound in 0.9% saline; assay type: physicochemical; conditions: buffer
Canis familiaris [2] = assay: Diuretic activity in mongrel dog assessed as decrease in rate of sodium excretion during 2 hrs period at 17 umol/kg, iv for 10 mins; assay type: functional, organism-based; conditions: Canis lupus familiaris, Urine
In short: (§1)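 Single 17.0 μmol/kg iv dose in 10 mL 0.9% saline, given over 10 min; sodium salts formed with NaHCO3 where needed. GFR from plasma and urine inulin; Na by flame photometry. Changes per kg computed for each 10-min period after dosing minus the predrug period; mean Δ ± SEM, paired comparison, p < 0.05.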

[3] = Metabolic stability in dog urine assessed as ethacrynic acid release after 72 hrs at pH 7 +/- 0.5 by NMR/TLC analysis; assay type: ADME, tissue-based, Canis lupus familiaris; conditions: pH 7, 72 h
Canis familiaris [4] = assay: Diuretic activity in mongrel dog assessed as decrease in glomerular filtration rate during 2 hrs period at 17 umol/kg, iv for 10 mins; assay type: functional, organism-based; conditions: Canis lupus familiaris, Urine; in short: as §1
Canis familiaris [5] = assay: Inhibition of ethacrynic acid-induced diuresis in mongrel dog assessed as decrease in glomerular filtration rate during 2 hrs period at 17 umol/kg, iv for 10 mins; assay type: organism-based, Canis lupus familiaris; conditions: in vivo
In short: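 Dogs received 17.0 μmol/kg iv over 10 min, and renal parameters were followed for 2 h. Sodium ethacrynate, 3.3 μmol/kg iv in 10 mL saline over 10 min, was then given. Inulin GFR/kg and Na excretion/kg were taken per 10-min period as change from the predrug value; mean Δ ± SEM; paired comparison, p < 0.05.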

Canis familiaris [6] = assay: Toxicity in mongrel dog assessed as change in blood pressure at 17 umol/kg, iv for 10 mins; assay type: organism-based, Canis lupus familiaris; conditions: in vivo
Canis familiaris [7] = assay: Toxicity in mongrel dog assessed as increase in diastolic pressure at 17 umol/kg, iv for 10 mins; assay type: organism-based, Canis lupus familiaris; conditions: in vivo
Canis familiaris [8] = assay: Toxicity in mongrel dog assessed as increase in systolic pressure at 17 umol/kg, iv for 10 mins; assay type: organism-based, Canis lupus familiaris; conditions: in vivo
[9] = Biotransformation in mongrel dog assessed as ethacrynic acid-cysteine in urine at 17 umol/kg, iv for 10 mins after 2 hrs; assay type: ADME, organism-based, Canis lupus familiaris; conditions: in vivo
In short: (§2)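 Dogs given 17.0 μmol/kg iv in 10 mL 0.9% saline, prepared 3–5 min before dosing and infused over 10 min. Urine collected for 2 h after dosing and freeze-dried in 1-h portions; control urine from nine 10-min predrug periods handled the same way. Residues taken up in H2O and run on cellulose TLC in n-BuOH–C6H6–MeOH–H2O (20:10:12.5:10); spots located by UV and ninhydrin.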

[10] = Biotransformation in mongrel dog assessed as ethacrynic acid-glutathione in urine at 17 umol/kg, iv for 10 mins after 2 hrs; assay type: ADME, organism-based, Canis lupus familiaris; conditions: in vivo; in short: as §2

Row | solubility [1] | Stability [3] | Drug metabolism [9] | Drug metabolism [10] | SMILES | Activity (Canis familiaris [2]) | Activity (Canis familiaris [4]) | Activity (Canis familiaris [5]) | Activity (Canis familiaris [6]) | Activity (Canis familiaris [7]) | Activity (Canis familiaris [8])
1 | soluble | Stable |  |  | CN(C)CC(C)(C)C(=O)c1ccc(OCC(=O)O)c(Cl)c1Cl.Cl | inactive | inactive | Toxic | Non-toxic |  | 
2 |  |  |  |  | C=C(CC)C(=O)c1ccc(OCC(=O)[O-])cc1.[Na+] |  | inactive | Non-toxic | Non-toxic |  | 
3 | soluble | Stable |  |  | CCC(CN(C)C)C(=O)c1ccc(OCC(=O)O)cc1.Cl (stereo not given) |  | inactive | Non-toxic | Non-toxic |  | 
4 |  |  |  |  | C=C(CC)C(=O)c1ccc(OCC(=O)[O-])c(Cl)c1Cl.[Na+] [ETHACRYNATE SODIUM] |  | Active |  | Non-toxic |  | 
5 |  |  |  |  | C=C(C)C(=O)c1ccc(OCC(=O)[O-])c(Cl)c1Cl.[Na+] |  | Active |  |  | Toxic | Toxic
6 | soluble | Unstable | metabolite_detected | metabolite_detected | CCC(CN(C)C)C(=O)c1ccc(OCC(=O)O)c(Cl)c1Cl.Cl (stereo not given) |  | Active |  | Non-toxic |  | 
